In ChEMBL document CHEMBL4334451, “Natural Alkaloid Berberine Activity against Pseudomonas aeruginosa MexXY-Mediated Aminoglycoside Resistance: In Silico and in Vitro Studies” (J Nat Prod, 2019):
The source made the active and inactive calls. The calls are words filed in the database; no cut-off is given here.

What was measured:
Type in all cases: protein-complex assay
[1] = target: T1, MexXY/OprM (Pseudomonas aeruginosa (strain ATCC 15692 / DSM 22644 / CIP 104116 / JCM14847 / LMG 12228 / 1C / PRS 101 / PAO1)) (UniProt Q51487+Q9ZNG9+Q9ZNG8); test: Inhibition of MexXY/OPRM in Pseudomonas aeruginosa C95 assessed as reduction in bacterial resistance to tobramycin by measuring tobramycin MIC at 80 ug/ml incubated for 24 to 48 hrs by broth microdilution method (reference value: 32 ug/ml)
Summary of the method: (§1)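 Broth microdilution per CLSI, with P. aeruginosa ATCC 27853 as reference strain, in 2-fold dilution series. Plates were incubated at 37°C and read for visible growth at 24 and 48 h. Berberine stock was in 50% DMSO/50% methanol, with final DMSO kept near 1%. Berberine was tested at 10–320 µg/ml, alone or at a fixed level with serial tobramycin.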

[2] = target: T1, MexXY/OprM (Pseudomonas aeruginosa (strain ATCC 15692 / DSM 22644 / CIP 104116 / JCM14847 / LMG 12228 / 1C / PRS 101 / PAO1)); test: Inhibition of MexXY/OPRM in Pseudomonas aeruginosa C89 assessed as bacterial growth up to 320 ug/ml incubated for 24 to 48 hrs by broth microdilution method; summary of the method: as §1
[3] = target: T1, MexXY/OprM (Pseudomonas aeruginosa (strain ATCC 15692 / DSM 22644 / CIP 104116 / JCM14847 / LMG 12228 / 1C / PRS 101 / PAO1)); test: Inhibition of MexXY/OPRM in Pseudomonas aeruginosa K767 assessed as reduction in bacterial resistance to tobramycin by measuring tobramycin MIC at 80 ug/ml incubated for 24 to 48 hrs by broth microdilution method (reference value: 0.25 ug/ml); summary of the method: as §1
[4] = target: T1, MexXY/OprM (Pseudomonas aeruginosa (strain ATCC 15692 / DSM 22644 / CIP 104116 / JCM14847 / LMG 12228 / 1C / PRS 101 / PAO1)); test: Inhibition of MexXY/OPRM in Pseudomonas aeruginosa C51 assessed as reduction in bacterial resistance to tobramycin by measuring tobramycin MIC at 80 ug/ml incubated for 24 to 48 hrs by broth microdilution method (reference value: 0.125 ug/ml)
[5] = target: T1, MexXY/OprM (Pseudomonas aeruginosa (strain ATCC 15692 / DSM 22644 / CIP 104116 / JCM14847 / LMG 12228 / 1C / PRS 101 / PAO1)); test: Inhibition of MexXY/OPRM in Pseudomonas aeruginosa C31 assessed as bacterial growth up to 320 ug/ml incubated for 24 to 48 hrs by broth microdilution method
Summary of the method: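 Broth microdilution following CLSI guidelines, with P. aeruginosa ATCC 27853 as reference strain. Berberine was tested at 2-fold concentrations from 10 to 320 µg/ml, dissolved in 50% DMSO/50% methanol, with the top concentration set to keep final DMSO close to 1%. Plates were incubated at 37°C and read for visible growth at 24 and 48 h.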

[6] = target: T1, MexXY/OprM (Pseudomonas aeruginosa (strain ATCC 15692 / DSM 22644 / CIP 104116 / JCM14847 / LMG 12228 / 1C / PRS 101 / PAO1)); test: Inhibition of MexXY/OPRM in Pseudomonas aeruginosa C52 assessed as reduction in bacterial resistance to tobramycin by measuring tobramycin MIC at 80 ug/ml incubated for 24 to 48 hrs by broth microdilution method (reference value: >128 ug/ml)

COc1ccc2cc3[n+](cc2c1OC)CCc1cc2c(cc1-3)OCO2 [BERBERINE]
MIC [1]: 4 µg/mL
inhibition [2]: inactive
MIC [3]: 0.125 µg/mL
MIC [4]: < 0.125 µg/mL
inhibition [5]: inactive
MIC [6]: 128 µg/mL
